Published values from different studies.
Lines come from different studies, so protocols differ.
Target: Vascular endothelial growth factor receptor 2 (KDR, Homo sapiens, UniProt P35968)

C=CC(=O)Nc1cccc(CN2C(=O)N(c3c(Cl)c(OC)cc(OC)c3Cl)Cc3cnc(NCCCCN(CC)CC)nc32)c1  Kd (binding; competition with immobilised ligand): 210 nM
CN1CCN(c2ccc(Nc3ncc4cc(C#N)c(=O)n(C5CCCC5)c4n3)cc2)CC1  IC50 (enzyme activity; inhibitor): 56.8 nM
Cc1cc(Nc2cc3ncccc3c(N[C@@H]3C[C@H]4CC[C@@H](C3)N4CCC#N)n2)n[nH]1  Kd (binding; competition with immobilised ligand): 620 nM
CNC(=O)c1cc2c(Oc3ccc(NC(=O)C4(C(=O)Nc5ccc(F)cc5)CC4)cc3)ccnc2cc1OC  IC50 (enzyme activity; inhibitor; radiometric): 6 nM
CC(C)(C)n1nc(-c2ccc3nc(OC4CC4)ccc3c2)c(C(N)=O)c1N  IC50 (cell-free assay): 450 nM
Cc1ccc(C(=O)Nc2ccc(Oc3cc4cnn(C)c4cc3-c3cn[nH]c3)c(F)c2)c(=O)n1-c1ccc(F)cc1  IC50 (phosphorylation in cells; inhibitor; AlphaScreen): 347 nM
Cc1cc(Nc2cc(CN3CCOCC3)c3nc(C)c(Cc4ccc(Cl)cc4F)n3n2)n[nH]1  IC50 (enzyme activity; inhibitor; TR-FRET): 109 nM
CC(C)(C)n1nc(-c2cnc3cc(OC4CC4)ccc3c2)c(C(N)=O)c1N  IC50 (cell-free assay): 1090 nM
